Results reported in ChEMBL document CHEMBL1148778, “Synthesis and characterization of nonsteroidal glucocorticoid receptor modulators for multiple myeloma” (J Med Chem, 2007).

Tests used:
Progesterone receptor = molecular target: T1, Progesterone receptor (Homo sapiens, UniProt P06401); test: Binding affinity to PR
T1 sequence (P06401 whole entry): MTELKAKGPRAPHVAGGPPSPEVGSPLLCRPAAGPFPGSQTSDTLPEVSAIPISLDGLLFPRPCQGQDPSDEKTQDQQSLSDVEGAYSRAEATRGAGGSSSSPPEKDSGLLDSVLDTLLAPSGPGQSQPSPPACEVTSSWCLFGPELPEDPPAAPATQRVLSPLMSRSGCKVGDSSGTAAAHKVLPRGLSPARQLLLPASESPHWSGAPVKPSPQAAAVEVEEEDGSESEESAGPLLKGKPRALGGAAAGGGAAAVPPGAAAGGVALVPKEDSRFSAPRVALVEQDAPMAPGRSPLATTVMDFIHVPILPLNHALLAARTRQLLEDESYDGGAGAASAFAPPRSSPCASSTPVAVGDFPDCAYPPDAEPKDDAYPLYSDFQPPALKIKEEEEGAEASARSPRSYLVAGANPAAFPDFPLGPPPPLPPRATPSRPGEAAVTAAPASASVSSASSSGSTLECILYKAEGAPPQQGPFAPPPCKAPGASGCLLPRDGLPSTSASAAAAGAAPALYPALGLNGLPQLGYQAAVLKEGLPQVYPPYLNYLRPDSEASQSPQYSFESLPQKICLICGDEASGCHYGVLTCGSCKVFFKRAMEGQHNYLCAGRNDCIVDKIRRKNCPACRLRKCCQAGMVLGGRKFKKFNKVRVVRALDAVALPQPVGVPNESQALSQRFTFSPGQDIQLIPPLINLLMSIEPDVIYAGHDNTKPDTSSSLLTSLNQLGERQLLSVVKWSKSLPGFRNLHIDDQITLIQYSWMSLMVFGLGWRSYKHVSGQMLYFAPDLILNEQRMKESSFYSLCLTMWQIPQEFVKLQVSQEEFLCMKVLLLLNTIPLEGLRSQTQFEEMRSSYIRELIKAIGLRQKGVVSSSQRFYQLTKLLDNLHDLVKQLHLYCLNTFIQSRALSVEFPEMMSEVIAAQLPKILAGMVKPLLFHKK
Outline: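 Competitive binding assays on PR and MR. Values are means of at least three separate experiments, each with triplicate determinations, ± SEM. A value without SEM comes from a single determination.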

RPMI-8226 [1] = test: Antiproliferative activity against human RPMI8226 cells after 4 days; type: functional, cell-based; conditions: RPMI-8226, 96 h
RPMI-8226 [2] = test: Inhibition of tumor growth in human RPMI8226 cells xenografted nude mouse at 10 mg/kg, po after 4 weeks relative to Dexamethasone; type: functional
RPMI-8226 [3] = test: Inhibition of tumor growth in human RPMI8226 cells xenografted nude mouse at 100 mg/kg, po after 4 weeks relative to Dexamethasone; type: functional
RPMI-8226 [4] = test: Inhibition of tumor growth in human RPMI8226 cells xenografted nude mouse at 30 mg/kg, po after 4 weeks relative to Dexamethasone; type: functional
RPMI-8226 [5] = test: Inhibition of tumor growth in human RPMI8226 cells xenografted nude mouse at 3 mg/kg, po after 4 weeks relative to Dexamethasone; type: functional
[6] = molecular target: T2, Mineralocorticoid receptor (Homo sapiens) (UniProt P08235); test: Agonist activity at mineralocorticoid receptor by MR activation assay; type: functional
T2 sequence (whole entry): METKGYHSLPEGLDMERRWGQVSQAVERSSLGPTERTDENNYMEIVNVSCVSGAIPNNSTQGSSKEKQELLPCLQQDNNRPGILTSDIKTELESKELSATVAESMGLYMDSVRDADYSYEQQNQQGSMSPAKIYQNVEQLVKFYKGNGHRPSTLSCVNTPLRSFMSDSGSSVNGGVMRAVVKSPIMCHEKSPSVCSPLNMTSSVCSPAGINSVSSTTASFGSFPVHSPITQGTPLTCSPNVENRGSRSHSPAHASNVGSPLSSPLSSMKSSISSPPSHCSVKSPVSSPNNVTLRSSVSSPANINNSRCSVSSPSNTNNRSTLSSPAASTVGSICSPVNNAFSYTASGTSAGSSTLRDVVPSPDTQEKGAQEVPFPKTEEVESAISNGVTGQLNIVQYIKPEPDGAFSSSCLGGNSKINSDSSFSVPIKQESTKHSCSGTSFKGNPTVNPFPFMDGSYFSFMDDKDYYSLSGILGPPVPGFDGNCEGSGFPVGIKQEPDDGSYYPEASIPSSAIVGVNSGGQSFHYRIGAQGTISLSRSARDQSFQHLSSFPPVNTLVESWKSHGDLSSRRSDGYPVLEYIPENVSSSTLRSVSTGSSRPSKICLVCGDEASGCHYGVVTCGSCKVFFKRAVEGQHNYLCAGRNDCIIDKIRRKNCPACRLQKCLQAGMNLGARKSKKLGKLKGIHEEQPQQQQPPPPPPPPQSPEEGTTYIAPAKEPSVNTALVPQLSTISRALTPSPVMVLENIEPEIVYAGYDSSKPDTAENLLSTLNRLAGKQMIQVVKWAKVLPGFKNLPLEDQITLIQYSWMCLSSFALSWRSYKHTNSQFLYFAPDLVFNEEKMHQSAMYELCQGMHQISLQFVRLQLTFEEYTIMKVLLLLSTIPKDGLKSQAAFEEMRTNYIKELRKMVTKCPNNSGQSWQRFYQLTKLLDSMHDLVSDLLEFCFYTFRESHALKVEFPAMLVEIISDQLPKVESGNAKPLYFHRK

[7] = molecular target: T2, Mineralocorticoid receptor (Homo sapiens); test: Antagonist activity at mineralocorticoid receptor by MR activation assay; type: functional; set-up: scale not given: the % may be the effect or the level left

Row | Structure (SMILES) | Ki (Progesterone receptor) | IC50 (RPMI-8226 [1]) | Efficacy (RPMI-8226 [2]) | Efficacy (RPMI-8226 [3]) | Efficacy (RPMI-8226 [4]) | Efficacy (RPMI-8226 [5]) | Activity [6] | Activity [7]
1 | CO/N=C(\C)c1ccsc1/C=C1\Oc2ccc(O)c(OC)c2-c2ccc3c(c21)C(C)=CC(C)(C)N3 | 38 nM | 9.5 nM | 78% | 95% | 82% |  |  | 
2 | COc1c(O)ccc2c1-c1ccc3c(c1/C(=C/c1sccc1CO)O2)C(C)=CC(C)(C)N3 | 1400 nM | 4.9 nM |  | 97% | 80% | 29% |  | 
3 | COCc1ccsc1/C=C1\Oc2ccc(O)c(OC)c2-c2ccc3c(c21)C(C)=CC(C)(C)N3 | 190 nM | 8.5 nM |  |  |  |  | 25% | 55%
